Legend:
Mus musculus [1] = assay: Anticonvulsant activity by the maximal electroshock test in mice by intraperitoneal administration; type: functional; details: ip
Summary of the method: (§1)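 Mice, groups of 10; compounds given ip or po as aqueous solutions or suspensions in 10% aqueous acacia gum. Maximal seizures elicited 30-60 min after dosing by 60-Hz alternating current, 25 mA for 0.2 s via corneal electrodes. Absence of tonic-extensor seizure scored as protection. ED50 by Litchfield-Wilcoxon with 95% confidence limits, or estimated graphically.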

Mus musculus [2] = assay: Anticonvulsant activity was evaluated by the maximal electroshock test in mice, administered orally; type: functional; details: po; summary of the method: as §1
[3] = Lethal dose in mice determined after intraperitoneal administration.; type: toxicity, organism-based; details: mouse, in vivo, ip
Summary of the method: (§2)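 Mice dosed ip or po with aqueous solution or suspension in 10% aqueous acacia gum, 10 animals per dose. Mortality recorded over 7 days, with behavioural symptoms observed by the Irwin scheme. LD50 derived from dose–mortality data.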

[4] = Ionization constant was determined by potentiometric titration at 22 degree C; type: physicochemical
Summary of the method: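 Methanolic-aqueous 10⁻³ M solutions of the hydrochloride salts titrated with 0.02 M KOH. Glass-calomel electrode system read on an expanded pH scale. pKa' obtained by the Albert-Serjeant procedure.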

[5] = Partition coefficient (logP); type: physicochemical; details: octanol/water
Summary of the method: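 Octanol partitioning at room temperature (20 ± 5 °C) with gentle shaking for 6 h, then centrifugation for 15 min at 2000 rpm. Octanol phase quantified by gas chromatography. Amount in the second phase taken as total sample minus the octanol amount.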

[6] = Lethal dose determined in mice after oral administration; type: toxicity, organism-based; details: mouse, in vivo; summary of the method: as §2

Structure (SMILES) | ED50 (Mus musculus [1]) [mg/kg] | ED50 (Mus musculus [2]) [mg/kg] | LD50 [3] [mg/kg] | pKa [4] | logP [5] | LD50 [6] [mg/kg]
OC(Cn1ccnc1)c1ccc(Cl)cc1Cl (centres undefined) | 39.7 | 39.7 | 300 | – | – | –
O=C(Cn1ccnc1)c1ccc(Oc2ccccc2)cc1 | > 20 | > 20 | 100 | – | – | –
OC(Cn1ccnc1)c1ccc(Cl)cc1 (centres undefined) | 31 | > 54 | 270 | – | – | –
O=C(Cn1ccnc1)c1ccc(Cl)cc1 | > 48 | > 48 | 240 | – | – | –
O=C(Cn1ccnc1)c1ccc(CCc2ccccc2)cc1 | 12.7 | 36.9 | – | – | – | –
O=C(Cn1ccnc1)c1ccccc1Cl | – | – | 360 | – | – | –
CC(C(=O)c1ccc(CCc2ccccc2)cc1)n1ccnc1 (centres undefined) | > 23 | > 23 | 115 | – | – | –
O=C(Cn1ccnc1)c1ccccc1 | > 72 | – | 360 | 6.32 | 1.03 | –
Nc1ccc(C(=O)Cn2ccnc2)cc1 | > 72 | > 72 | 360 | – | – | –
CC(=O)Nc1ccc(C(=O)Cn2ccnc2)cc1 | > 200 | > 200 | 1000 | – | – | –
O=C(Cn1ccnc1)c1ccc([N+](=O)[O-])cc1 | > 72 | > 72 | 360 | – | – | –
CC(C)(C)c1ccc(C(=O)Cn2ccnc2)cc1 | > 20 | > 20 | 100 | – | – | –
CC(Cn1ccnc1)C(=O)c1ccc(-c2ccccc2)cc1 (centres undefined) | 19.5 | > 26 | 130 | – | – | –
O=C(CCn1ccnc1)c1ccc(-c2ccccc2)cc1 | 35.1 | 40.5 | – | – | – | 1150
O=C(Cn1ccnc1)c1cccc(-c2ccccc2)c1 | 11.2 | 21 | 210 | – | – | 750
O=C(Cn1ccnc1)c1ccc(C2CCCCC2)cc1 | 62.2 | 89.9 | > 3000 | – | – | 2100
O=C(Cn1ccnc1)c1ccc(O)cc1 | > 150 | > 150 | 750 | – | – | –
CC(C)(C(=O)c1ccc(CCc2ccccc2)cc1)n1ccnc1 | 29.5 | > 36 | 180 | – | – | –
CCC(C)c1ccc(C(=O)Cn2ccnc2)cc1 (centres undefined) | > 23 | > 23 | 115 | – | – | –
COc1ccc(C(=O)Cn2ccnc2)cc1 | > 54 | – | 270 | – | – | –
O=C(CCn1ccnc1)c1ccc(CCc2ccccc2)cc1 | 28.6 | 112 | > 3000 | – | – | 2100
O=C(Cn1ccnc1)c1ccc(O)c(O)c1 | > 200 | > 200 | 1000 | – | – | –
O=C(Cn1ccnc1)c1ccc(Cl)cc1Cl | > 84 | > 84 | 420 | – | – | –
CC(C(=O)c1ccc(-c2ccccc2)cc1)n1ccnc1 (centres undefined) | 13.4 | > 18 | 87.5 | – | – | –
CC(C)(C(=O)c1ccc(-c2ccccc2)cc1)n1ccnc1 | 38 | 42.9 | > 3000 | – | – | 1870
O=C(Cn1ccnc1)c1ccccc1-c1ccccc1 | 13.5 | 17.1 | 115 | – | – | 360

Structure (SMILES) | ED50 (Mus musculus [1]) [mg/kg] | ED50 (Mus musculus [2]) [mg/kg] | LD50 [3] [mg/kg] | pKa [4] | logP [5] | LD50 [6] [mg/kg]
O=C(Cn1ccnc1)c1ccc(-c2ccccc2)cc1 | 61.3 | 78.3 | 1550 | – | – | 2400
CS(=O)(=O)Nc1ccc(C(=O)Cn2ccnc2)cc1 | > 300 | > 300 | > 3000 | – | – | > 3000
CC(C(O)c1ccc(CCc2ccccc2)cc1)n1ccnc1.Cl (centres undefined) | 15 | 36 | 180 | – | – | –
Cl.OC(Cn1ccnc1)c1ccc(CCc2ccccc2)cc1 (centres undefined) | 5.3 | 10.2 | 270 | – | – | 434
Cl.OC(Cn1ccnc1)c1ccccc1 (centres undefined) | > 42 | – | 210 | 6.68 | 0.99 | –
Cl.O=[N+]([O-])c1ccc(C(O)Cn2ccnc2)cc1 (centres undefined) | 98 | 98 | 490 | – | – | –
CC(C)(C)c1ccc(C(O)Cn2ccnc2)cc1.Cl (centres undefined) | 42 | > 42 | 210 | – | – | –
COc1ccc(C(O)Cn2ccnc2)cc1.Cl (centres undefined) | > 72 | – | 360 | – | – | –
Cl.OC(Cn1ccnc1)c1ccc(C2CCCCC2)cc1 (centres undefined) | 53 | 59.6 | 490 | – | – | 2700
Cl.Nc1ccc(C(O)Cn2ccnc2)cc1 (centres undefined) | > 175 | > 175 | 875 | – | – | –
CC(C)(C(O)c1ccc(-c2ccccc2)cc1)n1ccnc1.Cl (centres undefined) | 23.8 | 25.1 | 420 | – | – | 2400
CC(C(O)c1ccc(-c2ccccc2)cc1)n1ccnc1.Cl (centres undefined) | 19.6 | 24.7 | 655 | – | – | 570
Cl.OC(Cn1ccnc1)c1ccc(Oc2ccccc2)cc1 (centres undefined) | 31.1 | > 48 | 360 | – | – | –
Cl.Oc1ccc(C(O)Cn2ccnc2)cc1O (centres undefined) | > 230 | > 230 | 1150 | – | – | –
Cl.OC(CCn1ccnc1)c1ccc(CCc2ccccc2)cc1 (centres undefined) | 21 | 24.7 | 420 | – | – | 560
Cl.OC(Cn1ccnc1)c1ccccc1-c1ccccc1 (centres undefined) | 18.8 | 24.5 | 155 | – | – | 300
CCC(C)c1ccc(C(O)Cn2ccnc2)cc1.Cl (centres undefined) | 28.5 | 31.2 | 210 | – | – | –
Cl.OC(CCn1ccnc1)c1ccc(-c2ccccc2)cc1 (centres undefined) | 44 | 53.5 | 360 | – | – | –
CC(C)(C(O)c1ccc(CCc2ccccc2)cc1)n1ccnc1.Cl (centres undefined) | 22.4 | > 48 | 240 | – | – | –
CC(Cn1ccnc1)C(O)c1ccc(-c2ccccc2)cc1.Cl (centres undefined) | 25.7 | 32.3 | 210 | – | – | –
Cl.Oc1ccc(C(O)Cn2ccnc2)cc1 (centres undefined) | > 200 | > 200 | 1000 | – | – | –
Cl.OC(Cn1ccnc1)c1ccc(-c2ccccc2)cc1 (centres undefined) | 45 | 31 | 1150 | – | – | > 30000
Cl.OC(Cn1ccnc1)c1cccc(-c2ccccc2)c1 (centres undefined) | 15.8 | 25 | 180 | – | – | –
CCC1(c2ccccc2)C(=O)NC(=O)NC1=O.Cl [PHENOBARBITAL HYDROCHLORIDE] | 22.5 | 17.6 | 235 | – | – | 237
Cl.O=C1NC(=O)C(c2ccccc2)(c2ccccc2)N1 [PHENYTOIN CHLORIDE] | 8.5 | 9.7 | – | – | – | –

Source: ChEMBL document CHEMBL1121641, “Synthesis and anticonvulsant activity of N-(benzoylalkyl)imidazoles and N-(omega-phenyl-omega-hydroxyalkyl)imidazoles” (J Med Chem, 1981)
